Source: PubChem BioAssay (Sanford-Burnham Center for Chemical Genomics)
LMPTP block – LMPTP phosphatase inhibitors, primary screen, biochemical, fluorescence intensity, uHTS | Low molecular weight phosphotyrosine protein phosphatase (Homo sapiens), P24666 | recombinant LMPTP-A, OMFP fluorogenic substrate | inhibition, % at 20 µM | 360,000 compounds, 0.22% hits | AID 651560, 2012;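 active means compounds that cut the enzyme signal by at least half of the control window in the single-dose screen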;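 further: plate controls were DMSO wells with enzyme plus substrate for no effect and substrate without enzyme for full effect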
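Test system: LMPTP-A phosphatase enzyme. Amount: LMPTP-A at 0.625 nM final in the reaction. Reagent: OMFP substrate, 400 µM final. Times: 50 min at room temperature. Signal: endpoint fluorescence intensity from OMFP dephosphorylation. Read-out basis: % inhibition. Benchmarks: no-enzyme and uninhibited controls.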
STEP block – STEP phosphatase inhibitors, primary screen, biochemical, fluorescence intensity, uHTS; 360,000 compounds, 0.25% hits; recombinant STEP, OMFP fluorogenic substrate; inhibition, % at 20 µM;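 active means inhibition at 20 µM, scaled per plate between control wells, above about 37%, limit read from the data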;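 further: 0% = DMSO with enzyme and substrate and 100% = substrate only without enzyme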
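Also added – OMFP at 25 µM · Test system – STEP tyrosine phosphatase · Technique – FITC-channel fluorescence of OMFP product · Schedule – 20 min at room temperature, dark · Evaluation – control-normalized % inhibition with plate pattern correction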
Scp1 inh – Scp-1 phosphatase inhibitors, primary screen, biochemical, colorimetric, uHTS; AID 493091, 2011; 340,000 compounds, 0.88% hits; Recombinant Scp1, phosphopeptide, malachite green phosphate absorbance; Carboxy-terminal domain RNA polymerase II polypeptide A small phosphatase 1 (Homo …; inhibition, % at 20 µM;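 active means inhibition above about 50% at 20 µM, limit read from the data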;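 further: plate controls were DMSO wells with enzyme for no effect and wells lacking enzyme for full effect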
Target sequence (Q9GZU7 76-261 limits assumed): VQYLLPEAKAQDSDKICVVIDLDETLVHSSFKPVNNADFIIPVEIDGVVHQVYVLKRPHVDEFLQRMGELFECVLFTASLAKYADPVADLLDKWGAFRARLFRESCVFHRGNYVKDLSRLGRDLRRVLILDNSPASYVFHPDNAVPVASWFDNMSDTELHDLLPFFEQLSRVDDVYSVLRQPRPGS
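Test system: SCP-1 phosphatase catalytic domain, residues 76-261; measured by: colorimetric phosphate reagent with accelerator and stabiliser, absorbance at 630 nm; timing: enzyme reaction 45 min at room temperature, colour 5 min, stabilisation 30 min; also added: Phosphorylated 17-residue peptide substrate; compound dosing: one concentration, 20 µM, with 1.0% DMSO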
Rpn11 block – Rpn11 (PSMD14) deubiquitinase inhibitors, primary screen, biochemical, fluorescence polarization, uHTS; 360,000 compounds, 0.59% hits; human 26S proteasome, Ub4-pepOG fluorescence polarization; 20S core pre-blocked with epoxomicin; inhibition, % at 20 µM; AID 588493, 2011; 26S proteasome non-ATPase regulatory subunit 14 (Homo sapiens), O00487;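 active means inhibition at 20 µM, scaled to each plate's controls, above about 33%, limit read from the data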
Target sequence (O00487 whole entry, looked up): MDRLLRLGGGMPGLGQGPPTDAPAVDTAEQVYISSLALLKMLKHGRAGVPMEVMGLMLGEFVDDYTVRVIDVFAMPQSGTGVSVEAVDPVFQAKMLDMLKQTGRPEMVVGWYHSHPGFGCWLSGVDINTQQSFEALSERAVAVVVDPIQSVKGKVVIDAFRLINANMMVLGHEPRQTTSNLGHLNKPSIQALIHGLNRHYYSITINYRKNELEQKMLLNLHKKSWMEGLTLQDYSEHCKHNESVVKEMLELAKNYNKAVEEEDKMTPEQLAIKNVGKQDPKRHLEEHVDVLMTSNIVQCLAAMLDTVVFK
SUMO1 PPI mod – modulators of SUMO1 protein-protein interactions, primary screen, biochemical, uHTS; Small ubiquitin-related modifier 1 (Homo sapiens), P63165; SUMO1 binding to a labelled peptide, TR-FRET, 1 h; inhibition, % at 20 µM; 360,000 compounds, 0.33% hits; AID 602429, 2012; in the data active means inhibition above about 37%
Target sequence (P63165 whole entry, looked up): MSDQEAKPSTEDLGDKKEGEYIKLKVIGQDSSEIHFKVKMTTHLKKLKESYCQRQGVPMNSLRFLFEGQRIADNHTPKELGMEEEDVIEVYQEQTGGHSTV
DNMT1 block – human DNMT1 methyltransferase inhibitors, primary screen, biochemical, molecular beacon, fluorescence, HinP1I cleavage, uHTS; inhibition (reported as % activation of signal), % at 10 µM; 360,000 compounds, 0.83% hits; in the data active means inhibition above about 50%
Beacon interf DR – spectral interference with molecular beacon fluorescence, dose response, artefact control for DNMT1 inhibitor project, biochemical, fluorescent molecular beacon. spectral interference counter-screen. AID 602382, 2012. shares compounds with DNMT1 block. IC50, µM. 200 tested, under 10 active; call rule not given here
DNMT1 confirm – DNMT1 methyltransferase inhibitor retest, confirmation, biochemical, molecular beacon, fluorescence, single concentration. shares compounds with DNMT1 block. DNMT1 molecular beacon HinP1I cleavage. inhibition, % at 10 µM. 2,300 compounds, 8% hits;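 active means average inhibition of at least 30% in the single-concentration confirmation test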
DNMT1 interf – beacon fluorescence artifact counter-screen; shares compounds with DNMT1 block; DNMT1 molecular beacon spectral interference counterscreen, fluorescence 485/520; activation (fluorescence interference), % at 10 µM; 2,300 compounds, 1% hits;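 active means activation of at least 30% at 10 µM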;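 further: DNMT1 catalytic domain with a HinP1I cleavage step and a FAM/dabcyl DNA beacon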
* = called active by the depositor; x = no result given. The list is not random: actives were taken first. Their share in the collection is about 2.3%.

SMILES	LMPTP block	STEP block	Scp1 inh	Rpn11 block	SUMO1 PPI mod	DNMT1 block	DNMT1 confirm	DNMT1 interf	others
O=C(O)c1ccc(-n2c(=O)c3ccccc3c3ccccc3c2=O)cc1	0	1	-8	-1	2	5	x	x
Cn1c(O)c(N=NC(=O)c2ccccc2O)c2ccccc21	4	1	26	0	-13	1	x	x
CC(=O)c1ccc(N=Cc2c(O)n(-c3cc(Cl)ccc3N3CCOCC3)c(=O)c3ccccc23)cc1	4	7	-14	6	-8	86*	4	5
Clc1nc2ccccc2cc1/C=N/Nc1nc2ccccc2[nH]1	5	6	-10	2	-9	55*	2	-7
Clc1ccccc1-c1ccc(/C=N/Nc2nncc(-c3ccccc3)n2)o1	4	8	-2	2	0	69*	-1	-5
CC(C)(C)C(=O)Nc1nnc(CC(=O)NCc2ccccc2)s1	0	10	-3	-15	-2	61*	7	4
O=C(O)c1ccc(NS(=O)(=O)c2ccc3c(c2)C2C=CCC2C(c2ccccc2F)N3)cc1 (centres undefined)	3	-2	-4	-5	35	62*	29	1	Beacon interf DR=>99
CCC1(O)CC(c2ccccc2)=NN1C(=O)c1ccccc1F (centres undefined)	4	-1	-7	0	4	5	x	x
Cc1ccc(-c2[nH]ncc2/C=N/n2c(COc3ccccc3C)nc3ccccc3c2=O)cc1	0	3	-4	-1	2	70*	0	-2
Cc1cc(Br)c(NC(=O)CN2C(=O)NC3(CCOc4ccccc43)C2=O)c(Br)c1 (centres undefined)	0	-2	x	-3	4	0	x	x
Cc1nc(CCNS(=O)(=O)c2cccnc2)cs1	2	5	-6	-2	-4	-2	x	x
CCCCCC(=O)NC(NC(=S)N1CCOCC1)C(Cl)(Cl)Cl (centres undefined)	-1	2	2	-5	3	-2	x	x
CC(NC(=O)Cc1ccsc1)c1ccc(Cl)cc1Cl (centres undefined)	1	0	-1	5	1	-2	x	x
COc1ccc(S(=O)(=O)/N=C2/NC(=O)/C(=C/c3ccco3)S2)cc1	1	4	20	6	25	64*	0	-1
O=C(Cn1cnnn1)OCC(=O)c1ccc(Cl)s1	2	-2	-2	2	-3	58*	7	2
CCn1ncc([N+](=O)[O-])c1C(=O)Nc1c(C)nn(Cc2ccc(F)cc2)c1C	3	0	-6	7	-13	3	x	x
COc1ccccc1S(=O)(=O)Cc1ccc(C(=O)NC(C)c2ccc3c(c2)OCCO3)o1 (centres undefined)	-1	0	3	-3	1	-2	x	x
Cc1nn(-c2ccc(Cl)cc2)c(Cl)c1/C=N/NC(=O)c1ccc(NS(=O)(=O)c2cccs2)cc1	5	-2	-14	22	8	-11	x	x
CC(O)CNc1ccc(-c2n[nH]c(=O)c3ccccc23)cc1[N+](=O)[O-] (centres undefined)	0	1	0	-3	-26	-1	x	x
Cc1ccc2cc3cc(C(=O)NCc4ccc5c(c4)OCO5)oc3nc2c1	8	2	9	3	-1	54*	0	-8
Cc1ccc(NC(=O)CSc2nsc(SCC(=O)Nc3ccc(C)cc3C)c2C#N)c(C)c1	-1	-1	-3	3	-1	52*	3	3
Cc1ncc(COCc2ccccc2)c(CO)c1OCc1ccccc1	0	1	5	0	1	-5	x	x
O=C(O)C1CC2C3CC(C(=O)O)C(C3)C2C1 (centres undefined)	-1	-3	0	5	-2	75*	3	2
O=C(O)CN1C(=O)/C(=C\c2cc(Br)ccc2OCc2ccc(Cl)cc2)SC1=S	14	16	-7	8	61*	61*	56*	-9	Beacon interf DR=>99
CCOC(=O)CSc1nsc(SCC(=O)OCC)c1C#N	-1	-1	-2	-2	-4	76*	-1	5
SMILES	LMPTP block	STEP block	Scp1 inh	Rpn11 block	SUMO1 PPI mod	DNMT1 block	DNMT1 confirm	DNMT1 interf	others
CN1CCN(c2ccc(CNC(=O)c3ccc(-c4ccnn4C)c4ccoc34)cc2)CC1	6	-2	x	-9	-5	75*	4	3
O=C(N/N=C/c1ccc(O)cc1O)c1ccc(CN2C(=O)c3cccc4cccc2c34)cc1	3	3	21	19	8	-6	x	x
O=[N+]([O-])c1ccc(COc2cccc(CNc3ccc(Br)cc3)c2)cc1	5	2	-1	-5	-6	71*	5	6
CC12CCC3c4ccc(O)c([N+](=O)[O-])c4CCC3C1CCC2=O (centres undefined)	31	-2	x	18	-8	78*	7	6
O=C(Cc1cccc(C(F)(F)F)c1)Nc1cc(S(=O)(=O)N2CCOCC2)ccc1N1CCCC1	0	0	-8	4	3	0	x	x
CC1(C)CC2(CCCN(CC(O)(c3ccccc3)c3ccccc3)C2)CCO1 (centres undefined)	1	1	-6	0	2	94*	4	3
O=C(CSc1nnc(-c2ccco2)o1)c1ccc[nH]1	53*	1	40	-10	18	55*	6	3
Cc1ccc(Cn2c(SCc3cccnc3)nc3c2c(=O)n(C)c(=O)n3C)cc1	2	6	-6	-5	0	108*	7	5
CC1(C(=O)NCc2ccccc2Br)CCN1Cc1ccc2ccccc2c1 (centres undefined)	2	1	x	6	6	3	x	x
CCOC(=O)/C=c1\s/c(=C\c2ccc(-c3ccccc3)cc2)c(=O)n1CC(=O)NCc1ccc2c(c1)OCO2	3	5	-2	7	-2	-5	x	x
Cc1ccsc1CNC1C2CC3CC(C2)CC1C3 (centres undefined)	-1	4	-6	-3	7	-1	x	x
CCCCn1c(N)c(N(CCC(C)C)C(=O)c2ccc(-c3ccc([N+](=O)[O-])cc3)o2)c(=O)[nH]c1=O	-4	2	-7	7	-9	84*	0	7
